Assay results reported in ChEMBL document CHEMBL3580545, “Steroidal Alkaloids from Veratrum nigrum Enhance Glucose Uptake in Skeletal Muscle Cells” (J Nat Prod, 2015).
The source made the active and inactive calls. The rule behind the calls is not given here.

What was measured:
[1] = target: T1, Tyrosine-protein phosphatase non-receptor type 1 (Homo sapiens, UniProt P18031); assay: Inhibition of PTP1B (unknown origin) using p-nitrophenyl phosphate as substrate after 30 mins
T1 sequence (P18031 whole entry): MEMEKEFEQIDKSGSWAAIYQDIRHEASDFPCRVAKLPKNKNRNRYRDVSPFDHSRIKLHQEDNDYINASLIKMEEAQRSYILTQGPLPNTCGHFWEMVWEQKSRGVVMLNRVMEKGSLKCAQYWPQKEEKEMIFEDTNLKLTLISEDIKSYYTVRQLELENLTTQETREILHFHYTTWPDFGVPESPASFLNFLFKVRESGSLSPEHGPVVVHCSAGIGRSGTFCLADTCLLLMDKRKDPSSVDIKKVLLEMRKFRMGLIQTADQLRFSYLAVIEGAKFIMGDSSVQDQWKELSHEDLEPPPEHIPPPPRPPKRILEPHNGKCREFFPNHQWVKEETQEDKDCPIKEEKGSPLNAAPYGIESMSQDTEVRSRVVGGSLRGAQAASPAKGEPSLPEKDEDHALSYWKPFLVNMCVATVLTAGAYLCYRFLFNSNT
Summary of the method: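 PTP1B (source not stated) 0.05−0.1 μg with 2 mM p-nitrophenyl phosphate in 50 mM citrate pH 6.0, 0.1 M NaCl, 1 mM EDTA, 1 mM dithiothreitol, ± test compound; 37 °C for 30 min, quenched with 10 M NaOH; p-nitrophenol read at 405 nm; IC50 determined.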

[2] = system: C2C12; assay: Induction of 2-deoxy-[3H]-glucose uptake in mouse C2C12 cells at 10 uM after 2 hrs by liquid scintillation counting analysis relative to control; format: functional
Summary of the method: (§1)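 C2C12 myoblasts grown in DMEM/10% FBS, differentiated at confluence in 1% FBS DMEM to day 4. Myotubes serum-starved 3 h (0.2% BSA), 1 h in KRPH buffer pH 7.4, then compound (0.1% DMSO) for 2 h. Uptake of 0.5 μCi/mL 2-deoxy-[3H]-glucose plus 100 μM 2-deoxy-D-glucose for 10 min. Ice-cold PBS wash, SDS/NaOH lysis, scintillation counting normalized to protein. Three independent experiments in triplicate, mean ± SEM.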

[3] = system: C2C12; assay: Potentiation of insulin-induced 2-deoxy-[3H]-glucose uptake in mouse C2C12 cells at 10 uM preincubated with cells followed by insulin induction for 30 mins by liquid scintillation counting analysis relative to control; format: functional
Summary of the method: (§2)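 Differentiated C2C12 myotubes, serum-starved 3 h then 1 h in KRPH buffer pH 7.4, given compound (0.1% DMSO), then 100 nM insulin for 30 min. 2-Deoxy-[3H]-glucose (0.5 μCi/mL) with 100 μM 2-deoxy-D-glucose taken up for 10 min. Cells washed in cold PBS, lysed in 0.1% SDS/0.5 M NaOH, scintillation counted and normalized to total protein. Mean ± SEM, three experiments in triplicate.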

[4] = system: C2C12; assay: Induction of 2-deoxy-[3H]-glucose uptake in mouse C2C12 cells at 5 uM after 2 hrs by liquid scintillation counting analysis; format: functional, cell-based; summary of the method: as §1
[5] = system: C2C12; assay: Potentiation of insulin-induced 2-deoxy-[3H]-glucose uptake in mouse C2C12 cells at 5 uM preincubated with cells followed by insulin induction for 30 mins by liquid scintillation counting analysis; format: functional, cell-based; summary of the method: as §2
[6] = system: C2C12; assay: Induction of 2-deoxy-[3H]-glucose uptake in mouse C2C12 cells at 30 uM after 2 hrs by liquid scintillation counting analysis; format: functional, cell-based; summary of the method: as §1
[7] = system: C2C12; assay: Potentiation of insulin-induced 2-deoxy-[3H]-glucose uptake in mouse C2C12 cells at 30 uM preincubated with cells followed by insulin induction for 30 mins by liquid scintillation counting analysis relative to control; format: functional; summary of the method: as §2

Row | SMILES | IC50 [1] [µM] | Activity [2] [%] | Activity [3] [%] | further results
1 | CC1=C2C(=O)[C@H]3[C@@H](CC[C@@H]4C[C@@H](O)C[C@@H](O)[C@@]43C)[C@@H]2CC[C@]12O[C@@H]1C[C@H](C)CN[C@H]1[C@H]2C | > 30 |  |  | 
2 | CN(CCOc1ccc(CC2SC(=O)NC2=O)cc1)c1ccccn1 (stereo not drawn) [ROSIGLITAZONE] |  |  |  | Activity [6]: Active; Activity [7]: 47.3%
3 | C[C@H]1CC[C@@H]2N(C1)C[C@H]1[C@@H]3C[C@H]4[C@@H](CC=C5C[C@@H](OC=O)CC[C@@]54C)[C@@H]3C[C@H](O)[C@@H]1[C@]2(C)O | > 30 |  |  | 

Second part, led by results:

Row | IC50 [1] [µM] | SMILES | Activity [2] [%] | Activity [3] [%] | further results
4 | 4.7 | CC(=O)O[C@H]1CC[C@@]2(C)C(=CC[C@H]3c4ccc([C@H](C)[C@@H]5NC[C@@H](C)C[C@H]5O)c(C)c4C[C@@H]32)C1 | 24.8 | 56 | 
5 | 11.3 | CC1=C2C(=O)[C@H]3[C@@H](CC=C4C[C@@H](OC=O)CC[C@@]43C)[C@@H]2CC[C@]12O[C@@H]1C[C@H](C)CN[C@H]1[C@H]2C | 15 | 49.9 | Activity [4]: Active; Activity [5]: Active
6 | > 30 | C[C@@H]1CN[C@H]2[C@@H](C)[C@@]3(CC[C@@H]4C(=C[C@H]5[C@H]4CC=C4C[C@@H](O)CC[C@@]45C)[C@@]3(C)O)O[C@@H]2C1 |  |  | 
